In article PMC5598103 (Toxicology Reports, 2014):

Experiments:
[1] = target: T1, tissue non-specific alkaline phosphatase (TNAP) (Homo sapiens, UniProt P05186); assay: Alkaline phosphatase inhibition, spectrophotometric p-NPP assay; type: biochemical; conditions: for Ki: read-out: Ki ± SEM TNAP, pH 9.5, p-NPP substrate, SEM of 3 experiments
T1 sequence (P05186 18-524): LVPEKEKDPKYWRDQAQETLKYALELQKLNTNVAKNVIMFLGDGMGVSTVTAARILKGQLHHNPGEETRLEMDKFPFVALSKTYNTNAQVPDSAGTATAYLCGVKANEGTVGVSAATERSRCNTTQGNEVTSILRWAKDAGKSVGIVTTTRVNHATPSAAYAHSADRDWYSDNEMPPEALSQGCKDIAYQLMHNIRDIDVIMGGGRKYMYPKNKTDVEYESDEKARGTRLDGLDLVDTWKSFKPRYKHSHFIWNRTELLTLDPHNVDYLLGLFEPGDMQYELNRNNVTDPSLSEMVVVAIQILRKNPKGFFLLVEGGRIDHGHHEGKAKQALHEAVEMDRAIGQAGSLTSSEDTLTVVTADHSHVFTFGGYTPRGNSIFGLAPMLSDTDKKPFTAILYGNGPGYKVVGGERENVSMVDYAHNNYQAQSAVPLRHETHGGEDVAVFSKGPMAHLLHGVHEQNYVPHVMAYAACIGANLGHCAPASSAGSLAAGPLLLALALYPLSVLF
Procedure, shortened: (§1)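 Commercial enzyme (calf-intestinal CIAP; TNAP) diluted in pH 9.5 buffer of 50 mM Tris–HCl, 5 mM MgCl2, 0.1 mM ZnCl2 and 50% glycerol. Test compound was preincubated with enzyme in glycerol-free buffer at 37 °C for 10 min. 0.5 mM p-NPP solution was added, incubated 30 min, and p-nitrophenolate read at 405 nm. Screen at 0.1 mM used levamisole (TNAP) or L-phenylalanine (CIAP) as standards. Ki came from 3-fold serial dilutions, run in triplicate.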

[2] = tested on: vero cells; assay: Cytotoxicity by sulforhodamine B; type: cell-based; conditions: for Percent inhibition ± SEM at 10 μM on vero cells: up to 48 h
Procedure, shortened: (§2)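 HeLa or vero cells were grown in RPMI-1640 with 2 mM L-glutamine, penicillin/streptomycin and 10% FBS at 37 °C, 5% CO2. Cells were seeded at 10^4 per well for 24 h, then exposed to 10, 1 or 0.1 μM test compound for up to 48 h, with vincristine and medium controls. Cells were fixed with cold TCA for 1 h and stained 30 min with 0.4% SRB in 1% acetic acid. Dye was solubilised in 10 mM Tris base and read at 490 nm minus 630 nm. Three experiments were run, each in triplicate.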

[3] = tested on: HeLa cells; assay: Cytotoxicity by sulforhodamine B; type: cell-based, human; conditions: for Percent inhibition ± SEM at 0.1 μM on Hela cells / Percent inhibition ± SEM at 1 μM on Hela cells / Percent inhibition ± SEM at 10 μM on Hela cells: up to 48 h
Procedure, shortened: as §2

[4] = target: calf intestine alkaline phosphatase (CIAP); assay: Alkaline phosphatase inhibition, spectrophotometric p-NPP assay; type: biochemical; conditions: read-out: Ki ± SEM CIAP; pH 9.5, p-NPP substrate, SEM of 3 experiments
Procedure, shortened: as §1

inhibition at 100 µM ([1]; read-out: Percent inhibition of TNAP) [%]	Ki [4] [nM]	Ki [1] [nM]	Compound	inhibition at 10 µM ([2]; Chlorocebus sabaeus, Vero, 48 h, read-out: Percent inhibition ± SEM at 10 μM on vero cells) [%]	inhibition at 10 µM ([3]; Homo sapiens, HeLa, 48 h, read-out: Percent inhibition ± SEM at 10 μM on Hela cells) [%]	Percent inhibition ± SEM at 10 μM on vero cells [2] [%]	Percent inhibition ± SEM at 0.1 μM on Hela cells [3] [%]	Percent inhibition ± SEM at 1 μM on Hela cells [3] [%]	Percent inhibition ± SEM at 10 μM on Hela cells [3] [%]
71			c1ccc([C@H]2CN3CCSC3=N2)cc1 [Levamisole, reference compound]						
			CC[C@]1(O)C[C@H]2CN(CCc3c([nH]c4ccccc34)[C@@](C(=O)OC)(c3cc4c(cc3OC)N(C=O)[C@H]3[C@@](O)(C(=O)OC)[C@H](OC(C)=O)[C@]5(CC)C=CCN6CC[C@]43[C@@H]65)C2)C1 [VCN, vincristine, reference compound]	10 ± 4	72 ± 7				
	921 ± 6	1110 ± 36	(NH4)14[NaP5W30O110]·31H2O			15 ± 6	54 ± 6	62 ± 13	74 ± 10
	520 ± 13	45.4 ± 11.3	Na6[TeW6O24]·22H2O			16 ± 8	53 ± 12	62 ± 10	69 ± 10
	79.1 ± 2.3	169 ± 21	Na6[V10O28]·18H2O			16 ± 3	49 ± 11	57 ± 13	66 ± 15
